pIC50: −log10 of the molar value. ≈ marks a conversion by molar mass, not a printed value.
Experiments:
[1] = molecular target: Integrin alpha-4/beta-7 (Homo sapiens) (UniProt P13612+P26010); assay: Inhibition of human MAdCAM1 binding to integrin alpha4beta7 receptor in human RPMI 8866 cells labeled with Calcein AM relative to RO0270608; type: cell-based
Procedure, shortened: (§1)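 Serially diluted compound tested for blocking adhesion of Calcein AM-labelled cells to recombinant human counter-ligand: RAMOS cells on VCAM-1 (α4β1) and RPMI 8866 cells on MAdCAM-1 (α4β7). Cells activated beforehand in Mn2+-containing binding buffer for maximal activation. IC50 taken from fluorescence; RO0270608 run on every plate, and relative potency expressed as fold versus this control because cell activity drifted with passage.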

Integrin alpha-4/beta-1 [2] = molecular target: T1, Integrin alpha-4/beta-1 (Homo sapiens, UniProt P05556+P13612); assay: Inhibition of human VCAM1 binding to integrin alpha4beta1 receptor in human Ramos cells labeled with Calcein AM relative to RO0270608; type: cell-based; procedure, shortened: as §1
T1 sequence (P05556 whole entry, one chain of several): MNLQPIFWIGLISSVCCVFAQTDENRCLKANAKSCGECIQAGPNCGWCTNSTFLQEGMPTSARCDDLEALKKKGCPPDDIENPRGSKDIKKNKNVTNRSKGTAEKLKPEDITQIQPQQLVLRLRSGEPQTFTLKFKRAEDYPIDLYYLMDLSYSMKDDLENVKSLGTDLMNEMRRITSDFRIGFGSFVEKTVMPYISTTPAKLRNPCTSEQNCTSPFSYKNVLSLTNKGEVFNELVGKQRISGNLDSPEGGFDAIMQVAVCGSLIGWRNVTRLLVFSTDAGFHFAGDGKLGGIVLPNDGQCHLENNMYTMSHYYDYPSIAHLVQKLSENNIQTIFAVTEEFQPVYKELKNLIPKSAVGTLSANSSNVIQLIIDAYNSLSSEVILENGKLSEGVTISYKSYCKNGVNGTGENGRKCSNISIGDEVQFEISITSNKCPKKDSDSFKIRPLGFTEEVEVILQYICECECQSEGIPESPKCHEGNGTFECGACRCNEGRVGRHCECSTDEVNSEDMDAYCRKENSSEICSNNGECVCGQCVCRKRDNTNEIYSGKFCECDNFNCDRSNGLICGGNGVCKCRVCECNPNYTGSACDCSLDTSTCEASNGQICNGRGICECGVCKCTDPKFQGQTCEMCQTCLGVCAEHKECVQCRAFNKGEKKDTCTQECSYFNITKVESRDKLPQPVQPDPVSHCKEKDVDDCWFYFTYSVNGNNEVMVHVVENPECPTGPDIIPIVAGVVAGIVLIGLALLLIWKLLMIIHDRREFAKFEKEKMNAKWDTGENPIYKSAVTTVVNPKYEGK

Integrin alpha-4/beta-7 = molecular target: T2, Integrin alpha-4/beta-7 (Homo sapiens, UniProt P13612+P26010); assay: Inhibition of human MAdCAM1 binding to integrin alpha4beta7 receptor in human RPMI 8866 cells labeled with Calcein AM; type: cell-based; procedure, shortened: as §1
T2 sequence (P13612 whole entry): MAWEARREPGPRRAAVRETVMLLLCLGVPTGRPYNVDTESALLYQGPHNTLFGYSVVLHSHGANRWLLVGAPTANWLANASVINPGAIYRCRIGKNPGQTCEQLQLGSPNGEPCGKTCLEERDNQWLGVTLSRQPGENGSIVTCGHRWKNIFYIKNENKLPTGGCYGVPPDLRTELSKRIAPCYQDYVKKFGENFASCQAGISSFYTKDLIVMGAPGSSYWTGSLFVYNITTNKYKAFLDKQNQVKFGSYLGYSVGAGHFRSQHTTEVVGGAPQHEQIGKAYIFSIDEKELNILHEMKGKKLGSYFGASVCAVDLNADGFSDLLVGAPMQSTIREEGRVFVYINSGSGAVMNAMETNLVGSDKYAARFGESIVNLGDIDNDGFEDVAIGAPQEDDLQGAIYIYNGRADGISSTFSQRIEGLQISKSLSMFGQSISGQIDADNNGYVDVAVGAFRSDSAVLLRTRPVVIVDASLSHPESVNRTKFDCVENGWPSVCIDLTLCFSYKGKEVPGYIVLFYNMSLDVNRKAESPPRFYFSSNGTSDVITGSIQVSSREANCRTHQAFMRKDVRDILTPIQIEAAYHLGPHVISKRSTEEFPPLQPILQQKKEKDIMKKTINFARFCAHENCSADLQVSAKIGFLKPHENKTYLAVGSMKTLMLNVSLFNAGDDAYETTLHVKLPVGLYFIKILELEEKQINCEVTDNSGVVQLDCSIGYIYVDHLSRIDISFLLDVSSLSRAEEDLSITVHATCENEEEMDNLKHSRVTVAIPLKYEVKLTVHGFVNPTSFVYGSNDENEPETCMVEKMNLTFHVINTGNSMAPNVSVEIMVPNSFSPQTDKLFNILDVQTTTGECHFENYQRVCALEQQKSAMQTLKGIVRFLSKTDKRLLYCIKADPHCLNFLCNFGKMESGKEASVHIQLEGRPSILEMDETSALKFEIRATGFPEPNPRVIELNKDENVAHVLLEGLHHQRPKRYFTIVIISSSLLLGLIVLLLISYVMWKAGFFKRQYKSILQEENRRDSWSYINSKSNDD
T2 sequence (P26010 whole entry): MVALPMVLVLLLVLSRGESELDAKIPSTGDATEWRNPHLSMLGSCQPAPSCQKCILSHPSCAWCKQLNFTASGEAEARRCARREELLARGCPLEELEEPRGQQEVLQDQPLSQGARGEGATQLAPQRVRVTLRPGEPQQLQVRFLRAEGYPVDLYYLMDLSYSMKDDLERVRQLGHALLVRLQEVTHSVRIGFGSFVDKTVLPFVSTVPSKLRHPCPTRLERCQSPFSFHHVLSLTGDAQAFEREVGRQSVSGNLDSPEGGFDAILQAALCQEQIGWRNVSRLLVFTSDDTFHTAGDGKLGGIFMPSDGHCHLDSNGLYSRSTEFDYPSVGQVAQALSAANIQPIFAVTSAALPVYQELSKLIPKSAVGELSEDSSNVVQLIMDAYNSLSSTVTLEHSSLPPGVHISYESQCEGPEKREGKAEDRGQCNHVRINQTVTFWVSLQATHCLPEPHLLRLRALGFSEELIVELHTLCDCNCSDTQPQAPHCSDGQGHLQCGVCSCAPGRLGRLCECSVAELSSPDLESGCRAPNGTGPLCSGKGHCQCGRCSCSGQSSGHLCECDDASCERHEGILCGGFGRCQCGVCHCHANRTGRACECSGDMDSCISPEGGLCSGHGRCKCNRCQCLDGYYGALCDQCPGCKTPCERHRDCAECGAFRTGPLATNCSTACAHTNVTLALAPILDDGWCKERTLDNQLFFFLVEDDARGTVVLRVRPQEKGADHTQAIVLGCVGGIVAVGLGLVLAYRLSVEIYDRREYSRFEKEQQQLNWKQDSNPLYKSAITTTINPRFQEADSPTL

Integrin alpha-4/beta-1 [3] = molecular target: T1, Integrin alpha-4/beta-1; assay: Inhibition of human VCAM1 binding to integrin alpha4beta1 receptor in human Ramos cells labeled with Calcein AM; type: cell-based; procedure, shortened: as §1
[4] = Oral bioavailability in rat; type: ADME, organism-based; details: in vivo
hERG (KCNH2) = hERG (KCNH2) (Homo sapiens, UniProt Q12809); assay: Inhibition of human ERG
Sequence of hERG (KCNH2) (Q12809 whole entry): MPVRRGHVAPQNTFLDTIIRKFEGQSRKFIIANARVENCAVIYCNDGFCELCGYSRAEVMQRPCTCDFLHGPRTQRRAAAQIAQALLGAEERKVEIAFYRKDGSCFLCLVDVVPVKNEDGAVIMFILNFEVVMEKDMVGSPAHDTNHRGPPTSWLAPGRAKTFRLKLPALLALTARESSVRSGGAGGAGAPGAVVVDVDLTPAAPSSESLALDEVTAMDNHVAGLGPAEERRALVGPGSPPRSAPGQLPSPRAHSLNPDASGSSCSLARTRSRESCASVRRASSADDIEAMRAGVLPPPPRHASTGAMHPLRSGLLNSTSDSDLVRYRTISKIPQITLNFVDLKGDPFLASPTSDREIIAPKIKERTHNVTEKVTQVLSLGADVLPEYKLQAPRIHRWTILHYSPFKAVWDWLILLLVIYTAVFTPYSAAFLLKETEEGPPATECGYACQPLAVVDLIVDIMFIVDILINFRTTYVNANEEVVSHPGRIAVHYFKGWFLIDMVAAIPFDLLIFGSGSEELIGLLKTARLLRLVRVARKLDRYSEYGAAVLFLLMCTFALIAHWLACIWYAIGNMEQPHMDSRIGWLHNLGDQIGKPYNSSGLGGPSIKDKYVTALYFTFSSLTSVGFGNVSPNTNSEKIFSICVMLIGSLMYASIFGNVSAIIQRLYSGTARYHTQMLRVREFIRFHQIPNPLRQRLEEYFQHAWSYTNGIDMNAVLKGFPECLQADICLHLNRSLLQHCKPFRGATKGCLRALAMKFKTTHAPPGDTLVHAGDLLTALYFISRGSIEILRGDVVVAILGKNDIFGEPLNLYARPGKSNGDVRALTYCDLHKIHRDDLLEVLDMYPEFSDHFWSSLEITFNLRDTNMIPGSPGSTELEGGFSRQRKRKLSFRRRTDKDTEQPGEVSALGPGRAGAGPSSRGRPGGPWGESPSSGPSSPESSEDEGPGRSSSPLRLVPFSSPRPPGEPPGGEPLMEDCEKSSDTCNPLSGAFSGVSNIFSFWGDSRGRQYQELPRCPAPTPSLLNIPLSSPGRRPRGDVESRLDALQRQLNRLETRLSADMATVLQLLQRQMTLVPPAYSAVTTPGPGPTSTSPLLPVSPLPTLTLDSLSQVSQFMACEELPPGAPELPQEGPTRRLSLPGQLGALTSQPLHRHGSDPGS

[5] = Stability in simulated intestinal fluid at pH 7.5 assessed as half life; type: physicochemical; details: for half-life: simulated intestinal fluid; for Stability: simulated gi fluid
[6] = Solubility in simulated gastric fluid at pH 2.0; type: physicochemical
[7] = Apparent permeability across human Caco2 cells; type: ADME, cell-based; details: Caco-2
[8] = Stability in plasma (unknown origin) assessed as unchanged prodrug level; type: ADME, cell-free
[9] = Solubility in simulated intestinal fluid at pH 7.5; type: physicochemical
[10] = simulated gastric fluid, read-out: solubility
[11] = simulated gi fluid, BLD = below limit of detection

COCCC1(C(=O)N[C@@H](Cc2ccc(-c3c(C(F)(F)F)cc(C)n(C)c3=O)cc2)C(=O)O)CCCC1
Ratio IC50 [1]: 0.54
Ratio IC50 (Integrin alpha-4/beta-1 [2]): 0.75
pIC50 (Integrin alpha-4/beta-7): 6.17
pIC50 (Integrin alpha-4/beta-1 [3]): 6.85

Cc1cc(C(F)(F)F)c(-c2ccc(C[C@H](NC(=O)c3c(Cl)cccc3Cl)C(=O)O)cc2)c(=O)n1CC1CC1
Ratio IC50 [1]: 0.34
Ratio IC50 (Integrin alpha-4/beta-1 [2]): 0.03
pIC50 (Integrin alpha-4/beta-7): 5.91
pIC50 (Integrin alpha-4/beta-1 [3]): 6.33

CCc1cccc(C)c1C(=O)N[C@@H](Cc1ccc(-c2c(C(F)(F)F)cc(C)n(C)c2=O)cc1)C(=O)O
Ratio IC50 [1]: 0.7
Ratio IC50 (Integrin alpha-4/beta-1 [2]): 0.41
pIC50 (Integrin alpha-4/beta-7): 6.12
pIC50 (Integrin alpha-4/beta-1 [3]): 6.65

Cc1cccc(C(C)C)c1C(=O)N[C@@H](Cc1ccc(-c2c(C(F)(F)F)cc(C)n(C)c2=O)cc1)C(=O)O
Ratio IC50 [1]: 0.23
Ratio IC50 (Integrin alpha-4/beta-1 [2]): 0.36
pIC50 (Integrin alpha-4/beta-7): 5.89
pIC50 (Integrin alpha-4/beta-1 [3]): 6.44

Cc1cccc(Cl)c1C(=O)N[C@@H](Cc1ccc(-c2cccn(C)c2=O)cc1)C(=O)O
Ratio IC50 [1]: 0.46
Ratio IC50 (Integrin alpha-4/beta-1 [2]): 0.03
pIC50 (Integrin alpha-4/beta-7): 6.16
pIC50 (Integrin alpha-4/beta-1 [3]): 6.24

CCN(CC)CCOC(=O)[C@H](Cc1ccc(-c2c(C(F)(F)F)cc(C)n(C)c2=O)cc1)NC(=O)c1c(Cl)cccc1Cl
bioavailability [4]: 12%
IC20 (hERG (KCNH2)): 11.7 µM
half-life [5]: 0.5 h
solubility [6, 10]: > 5000 µg/mL
Papp [7]: 9.6 ×10⁻⁶ cm/s

CCn1c(C)cc(C(F)(F)F)c(-c2ccc(C[C@H](NC(=O)c3c(Cl)cccc3Cl)C(=O)O)cc2)c1=O
Ratio IC50 [1]: 1.9
Ratio IC50 (Integrin alpha-4/beta-1 [2]): 0.4
pIC50 (Integrin alpha-4/beta-7): 7.21
pIC50 (Integrin alpha-4/beta-1 [3]): 6.95

Cc1cc(C(F)(F)F)c(-c2ccc(C[C@H](NC(=O)c3c(Cl)cccc3Cl)C(=O)OCC(O)CO)cc2)c(=O)n1C (stereo partly specified)
Stability [8]: Stable
bioavailability [4]: 6%
Stability [5]: Stable
solubility [6, 10]: 190 µg/mL (≈ 316 µM)
solubility [9]: 140 µg/mL (≈ 233 µM)
Papp [7]: 1.8 ×10⁻⁶ cm/s

Cc1cc(C(F)(F)F)c(-c2ccc(C[C@H](NC(=O)c3c(Cl)cccc3Cl)C(=O)OCC(C)C)cc2)c(=O)n1C
Stability [5]: Stable
solubility [6, 11]: BLD
Papp [7]: 32.5 ×10⁻⁶ cm/s

Cc1cccc(Cl)c1C(=O)N[C@@H](Cc1ccc(-c2c(C)cc(C(F)(F)F)n(C)c2=O)cc1)C(=O)O
Ratio IC50 [1]: 2.6
Ratio IC50 (Integrin alpha-4/beta-1 [2]): 0.06
pIC50 (Integrin alpha-4/beta-7): 6.80
pIC50 (Integrin alpha-4/beta-1 [3]): 6.57

Cc1ccn(C)c(=O)c1-c1ccc(C[C@H](NC(=O)c2c(Cl)cccc2Cl)C(=O)O)cc1
Ratio IC50 [1]: 1.6
Ratio IC50 (Integrin alpha-4/beta-1 [2]): 0.37
pIC50 (Integrin alpha-4/beta-7): 6.75
pIC50 (Integrin alpha-4/beta-1 [3]): 7.05

Cc1cccc(Cl)c1C(=O)N[C@@H](Cc1ccc(-c2c(C(F)(F)F)cc(C)n(C)c2=O)cc1)C(=O)O
Ratio IC50 [1]: 3.5
Ratio IC50 (Integrin alpha-4/beta-1 [2]): 0.47
pIC50 (Integrin alpha-4/beta-7): 6.81
pIC50 (Integrin alpha-4/beta-1 [3]): 7.32

Cc1cc(C(F)(F)F)c(-c2ccc(C[C@H](NC(=O)c3c(Cl)cccc3Cl)C(=O)O)cc2)c(=O)n1Cc1ccccc1
Ratio IC50 [1]: 0.96
Ratio IC50 (Integrin alpha-4/beta-1 [2]): 0.12
pIC50 (Integrin alpha-4/beta-7): 6.22
pIC50 (Integrin alpha-4/beta-1 [3]): 6.25

Cc1cc(C(F)(F)F)c(-c2ccc(C[C@H](NC(=O)c3c(Cl)cccc3Cl)C(=O)O)cc2)c(=O)[nH]1
Ratio IC50 [1]: 0.65
Ratio IC50 (Integrin alpha-4/beta-1 [2]): 0.08
pIC50 (Integrin alpha-4/beta-7): 6.09
pIC50 (Integrin alpha-4/beta-1 [3]): 6.09

CC(=O)OC(C)OC(=O)[C@H](Cc1ccc(-c2c(C(F)(F)F)cc(C)n(C)c2=O)cc1)NC(=O)c1c(Cl)cccc1Cl (stereo partly specified)
bioavailability [4]: 17%
Stability [5]: Stable
solubility [9]: 4 µg/mL (≈ 6.52 µM)
Papp [7]: 27.5 ×10⁻⁶ cm/s

CCCOC(=O)[C@H](Cc1ccc(-c2c(C(F)(F)F)cc(C)n(C)c2=O)cc1)NC(=O)c1c(Cl)cccc1Cl
Stability [5]: Stable
solubility [6, 11]: BLD
Papp [7]: 52.6 ×10⁻⁶ cm/s

Cc1cccc(Cl)c1C(=O)N[C@@H](Cc1ccc(-c2c(C)ccn(C)c2=O)cc1)C(=O)O
Ratio IC50 [1]: 0.68
Ratio IC50 (Integrin alpha-4/beta-1 [2]): 0.23
pIC50 (Integrin alpha-4/beta-7): 6.44
pIC50 (Integrin alpha-4/beta-1 [3]): 6.65

COc1ccc(Br)c(C(=O)N[C@@H](Cc2ccc(-c3cccn(C)c3=O)cc2)C(=O)O)c1
pIC50 (Integrin alpha-4/beta-1 [3]): 6.38

Cc1cccc(Cl)c1C(=O)N[C@@H](Cc1ccc(NC(=O)c2c(Cl)cccc2Cl)cc1)C(=O)O
pIC50 (Integrin alpha-4/beta-7): 7.37
pIC50 (Integrin alpha-4/beta-1 [3]): 8.00

Cc1cc(C(F)(F)F)c(-c2ccc(C[C@H](NC(=O)c3c(Cl)cccc3Cl)C(=O)OCC(=O)N(C)C)cc2)c(=O)n1C
Stability [5]: Stable
solubility [6, 10]: 0.8 µg/mL (≈ 1.31 µM)
solubility [9]: 0.7 µg/mL (≈ 1.14 µM)
Papp [7]: 6.3 ×10⁻⁶ cm/s

COCCCOC(=O)[C@H](Cc1ccc(-c2c(C(F)(F)F)cc(C)n(C)c2=O)cc1)NC(=O)c1c(Cl)cccc1Cl
bioavailability [4]: 2%
Papp [7]: 22.8 ×10⁻⁶ cm/s

Cc1cc(C(F)(F)F)n(C)c(=O)c1-c1ccc(C[C@H](NC(=O)c2c(Cl)cccc2Cl)C(=O)O)cc1
Ratio IC50 [1]: 2.2
Ratio IC50 (Integrin alpha-4/beta-1 [2]): 0.11
pIC50 (Integrin alpha-4/beta-7): 6.90
pIC50 (Integrin alpha-4/beta-1 [3]): 6.57

Cc1cc(C(F)(F)F)c(-c2ccc(C[C@H](NC(=O)c3c(Cl)cccc3Cl)C(=O)OCC3CCOC3)cc2)c(=O)n1C (stereo partly specified)
Stability [5]: Stable
solubility [6, 10]: 0.03 µg/mL (≈ 0.0491 µM)
solubility [9]: 0.03 µg/mL (≈ 0.0491 µM)
Papp [7]: 76.4 ×10⁻⁶ cm/s

COCCOC(=O)[C@H](Cc1ccc(-c2c(C(F)(F)F)cc(C)n(C)c2=O)cc1)NC(=O)c1c(Cl)cccc1Cl
Stability [5]: Stable
solubility [6, 11]: BLD
Papp [7]: 49.9 ×10⁻⁶ cm/s

Cc1cc(C(F)(F)F)c(-c2ccc(C[C@H](NC(=O)c3c(Cl)cccc3Cl)C(=O)OCCN3CCOCC3)cc2)c(=O)n1C
Stability [8]: Stable
bioavailability [4]: 15%
IC20 (hERG (KCNH2)): 11 µM
half-life [5]: 4 h
solubility [6, 10]: > 13000 µg/mL
solubility [9]: 200 µg/mL (≈ 312 µM)
Papp [7]: 16.2 ×10⁻⁶ cm/s

— ChEMBL document CHEMBL2331548, “Identification of N-acyl 4-(3-pyridonyl)phenylalanine derivatives and their orally active prodrug esters as dual acting α4β1 and α4β7 receptor antagonists” (Bioorg Med Chem Lett, 2013)
